≈ marks a conversion by molar mass, not a printed value. Calls of active or inactive are those of the source. No cut-off for these calls is given here.
Experiments:
Format in all cases: functional
Aspergillus flavus [1] = assay: Antifungal activity against Aspergillus flavus by agar diffusion technique
Summary of the method: (§1)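 Clinical isolates (A. flavus mold; C. albicans yeast), spore suspension standardized at 10⁴ CFU/mL. DMSO stocks diluted to a concentration series. Approximate MIC by agar diffusion (well technique), taken as the concentration giving minimal inhibition around the well.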

Aspergillus flavus [2] = assay: Antifungal activity against Aspergillus flavus at 500 ppm
Summary of the method: (§2)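 Agar well diffusion against clinical isolates (A. flavus mold; C. albicans yeast); standardized spore suspension 10⁴ CFU/mL. Compounds dissolved in DMSO as a parent stock, diluted to test levels (100, 300, 500, 1000 ppm).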

Aspergillus flavus [3] = assay: Antifungal activity against Aspergillus flavus at 300 ppm; summary of the method: as §2
Candida albicans [4] = assay: Antifungal activity against Candida albicans by agar diffusion technique; summary of the method: as §1
Aspergillus flavus [5] = assay: Antifungal activity against Aspergillus flavus at 100 ppm
Summary of the method: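 Clinical isolate of A. flavus (mold) tested by agar diffusion, well technique, using a standardized spore suspension of 10⁴ CFU/mL. Compounds were dissolved in dimethylsulphoxide and diluted from a parent stock.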

Candida albicans [6] = assay: Antifungal activity against Candida albicans at 500 ppm; conditions: read-out: DIZ; summary of the method: as §2
Candida albicans [7] = assay: Antifungal activity against Candida albicans at 1000 ppm; conditions: read-out: DIZ; summary of the method: as §2
Aspergillus flavus [8] = assay: Antifungal activity against Aspergillus flavus at 1000 ppm; summary of the method: as §2
Candida albicans [9] = assay: Antifungal activity against Candida albicans at 100 ppm; summary of the method: as §2
Aspergillus flavus [10] = assay: Antifungal activity against Aspergillus flavus up to 24 hrs
Summary of the method: (§3)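 MFC in tubes of standardized spore suspension (10⁴ CFU/mL) of clinical isolates, each dosed with compound at increasing concentrations starting from the MIC. Controls: solvent at its highest level, and fluconazole. CFU counted and viability checked at intervals over 0–24 h. MFC is the lowest concentration killing about 99% of viable CFU.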

Candida albicans [11] = assay: Antifungal activity against Candida albicans up to 24 hrs; summary of the method: as §3
Candida albicans [12] = assay: Antifungal activity against Candida albicans at 300 ppm; summary of the method: as §2

CCOC(=O)CSc1nnc2sc3ccccc3n12
MIC (Aspergillus flavus [1]): inactive
diameter of the inhibition zone (DIZ) (Aspergillus flavus [2]): inactive
diameter of the inhibition zone (DIZ) (Aspergillus flavus [3]): inactive
MIC (Candida albicans [4]): 500 mg/L (≈ 1700 µM)
diameter of the inhibition zone (DIZ) (Aspergillus flavus [5]): inactive
zone of inhibition at 500 ppm (Candida albicans [6]): < 10 mm
zone of inhibition at 1000 ppm (Candida albicans [7]): 10 mm
diameter of the inhibition zone (DIZ) (Aspergillus flavus [8]): inactive
diameter of the inhibition zone (DIZ) (Candida albicans [9]): inactive
MFC (Aspergillus flavus [10]): inactive
MFC (Candida albicans [11]): inactive
diameter of the inhibition zone (DIZ) (Candida albicans [12]): inactive

O=C(O)CCSc1nnc2sc3ccccc3n12
MIC (Aspergillus flavus [1]): 500 mg/L (≈ 1790 µM)
zone of inhibition at 500 ppm (Aspergillus flavus [2]; read-out: DIZ): < 10 mm
diameter of the inhibition zone (DIZ) (Aspergillus flavus [3]): inactive
MIC (Candida albicans [4]): 300 mg/L (≈ 1070 µM)
diameter of the inhibition zone (DIZ) (Aspergillus flavus [5]): inactive
zone of inhibition at 500 ppm (Candida albicans [6]): 10 mm
zone of inhibition at 1000 ppm (Candida albicans [7]): > 16 mm
zone of inhibition at 1000 ppm (Aspergillus flavus [8]; read-out: DIZ): 10 mm
diameter of the inhibition zone (DIZ) (Candida albicans [9]): inactive
MFC (Aspergillus flavus [10]): inactive
MFC (Candida albicans [11]): inactive
zone of inhibition at 300 ppm (Candida albicans [12]; read-out: DIZ): < 10 mm
